Legend:
[1] = folding enthalpy; higher = less favourable; fluorescence melt of hairpins on a sequencing array, two-state fit; settings: sodium 0.088 M
How it was run: (§1)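 In 50 mM Na-HEPES pH 8.0 containing 25 mM NaCl, hairpins from the library on a sequenced MiSeq flow cell were imaged for Cy3 fluorescence at 2.5 °C steps up to 60 °C, with Cy3 and quencher oligos annealed. After normalisation to pre-quench Cy3 and to control constructs, two-state fits with bootstrapping gave melting temperature and folding enthalpy. Four replicates were combined by inverse-variance weighting, and fitted temperatures were shifted up by 9.35 °C to match UV melts.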

[2] = melting temperature; fluorescence melt of hairpins on a sequencing array, two-state fit, raised by 9.35 °C to match UV melts; settings: sodium 0.088 M
How it was run: as §1

| Sequence | folding enthalpy [1] | Tm [2] |
| --- | --- | --- |
| GATCGTTCAAACGATC ((((((....)))))) | -42.7 kcal/mol | 55 °C |
| GATCGTTCAACGATC ((((((...)))))) | -42 kcal/mol | 55.5 °C |
| GATCGTTCAGACGATC ((((((....)))))) | -38.9 kcal/mol | 55.6 °C |
| GATCGTTCCGACGATC ((((((....)))))) | -40.9 kcal/mol | 56.1 °C |
| GATCGTTCTAACGATC ((((((....)))))) | -39.7 kcal/mol | 57.3 °C |
| GATCGTTCTGACGATC ((((((....)))))) | -44.4 kcal/mol | 55.5 °C |
| GATCGTTCTTACGATC ((((((....)))))) | -40.6 kcal/mol | 56.3 °C |
| GATCGTTGTGACGATC ((((((....)))))) | -41 kcal/mol | 60.2 °C |
| GATCGTTTACACGATC ((((((....)))))) | -45.4 kcal/mol | 53.8 °C |
| GATCGTTTATACGATC ((((((....)))))) | -38.7 kcal/mol | 57.5 °C |
| GATCGTTTGTACGATC ((((((....)))))) | -37.3 kcal/mol | 56 °C |
| GATCGTTTTCACGATC ((((((....)))))) | -45.2 kcal/mol | 55.4 °C |
| GATCTAAAACTAGATC ((((((....)))))) | -21.1 kcal/mol | 31.1 °C |
| GATCTAAAGTTAGATC ((((((....)))))) | -26.1 kcal/mol | 36.7 °C |
| GATCTAAATCTAGATC ((((((....)))))) | -25.2 kcal/mol | 35.4 °C |
| GATCTAAATGTAGATC ((((((....)))))) | -26.8 kcal/mol | 36.7 °C |
| GATCTAACACTAGATC ((((((....)))))) | -24.6 kcal/mol | 36.9 °C |
| GATCTAACGATAGATC ((((((....)))))) | -29.4 kcal/mol | 34.1 °C |

| Sequence | folding enthalpy [1] | Tm [2] |
| --- | --- | --- |
| GATCTAACGTTAGATC ((((((....)))))) | -47 kcal/mol | 48.3 °C |
| GATCTAACTTTAGATC ((((((....)))))) | -29.9 kcal/mol | 43.2 °C |
| GATCTAAGCATAGATC ((((((....)))))) | -32.2 kcal/mol | 40.3 °C |
| GATCTAAGCTAGATC ((((((...)))))) | -21.5 kcal/mol | 39.5 °C |
| GATCTAAGCTTAGATC ((((((....)))))) | -53.5 kcal/mol | 47.5 °C |
| GATCTAAGGCTAGATC ((((((....)))))) | -25.3 kcal/mol | 38.8 °C |
| GATCTAAGTTAGATC ((((((...)))))) | -29.9 kcal/mol | 37.3 °C |
| GATCTAATACTAGATC ((((((....)))))) | -30.1 kcal/mol | 37.4 °C |
| GATCTAATCATAGATC ((((((....)))))) | -34.8 kcal/mol | 38.6 °C |
| GATCTAATTATAGATC ((((((....)))))) | -29 kcal/mol | 37.9 °C |
| GATCTACACATAGATC ((((((....)))))) | -44.3 kcal/mol | 43.2 °C |
| GATCTACCAGTAGATC ((((((....)))))) | -32.6 kcal/mol | 48.9 °C |
| GATCTACCGATAGATC ((((((....)))))) | -35.5 kcal/mol | 37.8 °C |
| GATCTACGGGTAGATC ((((((....)))))) | -42.6 kcal/mol | 51.1 °C |
| GATCTACGTGTAGATC ((((((....)))))) | -48.5 kcal/mol | 55.2 °C |
| GATCTACTGTAGATC ((((((...)))))) | -36.8 kcal/mol | 41.1 °C |
| GATCTACTTCTAGATC ((((((....)))))) | -33.5 kcal/mol | 38.7 °C |
| GATCTAGAACTAGATC ((((((....)))))) | -34.2 kcal/mol | 44.9 °C |
